Reference: ChEMBL document CHEMBL5696442, “Discovery of type II inhibitors of TGFβ-activated kinase 1 (TAK1) and mitogen-activated protein kinase kinase kinase kinase 2 (MAP4K2)” (J Med Chem, 2015)
Calls of active or inactive are those of the source. The calls are words filed in the database; no cut-off is given here.

Experiments:
[1] = target: Epidermal growth factor receptor (Homo sapiens) (UniProt P00533); assay: Inhibition of EGFR ACT labeling site in human Huh-7 cell lysate at 1 uM by KiNativ Profiling analysis relative to control; format: subcellular
Epidermal growth factor receptor (Homo sapiens), sequence (P00533 whole entry): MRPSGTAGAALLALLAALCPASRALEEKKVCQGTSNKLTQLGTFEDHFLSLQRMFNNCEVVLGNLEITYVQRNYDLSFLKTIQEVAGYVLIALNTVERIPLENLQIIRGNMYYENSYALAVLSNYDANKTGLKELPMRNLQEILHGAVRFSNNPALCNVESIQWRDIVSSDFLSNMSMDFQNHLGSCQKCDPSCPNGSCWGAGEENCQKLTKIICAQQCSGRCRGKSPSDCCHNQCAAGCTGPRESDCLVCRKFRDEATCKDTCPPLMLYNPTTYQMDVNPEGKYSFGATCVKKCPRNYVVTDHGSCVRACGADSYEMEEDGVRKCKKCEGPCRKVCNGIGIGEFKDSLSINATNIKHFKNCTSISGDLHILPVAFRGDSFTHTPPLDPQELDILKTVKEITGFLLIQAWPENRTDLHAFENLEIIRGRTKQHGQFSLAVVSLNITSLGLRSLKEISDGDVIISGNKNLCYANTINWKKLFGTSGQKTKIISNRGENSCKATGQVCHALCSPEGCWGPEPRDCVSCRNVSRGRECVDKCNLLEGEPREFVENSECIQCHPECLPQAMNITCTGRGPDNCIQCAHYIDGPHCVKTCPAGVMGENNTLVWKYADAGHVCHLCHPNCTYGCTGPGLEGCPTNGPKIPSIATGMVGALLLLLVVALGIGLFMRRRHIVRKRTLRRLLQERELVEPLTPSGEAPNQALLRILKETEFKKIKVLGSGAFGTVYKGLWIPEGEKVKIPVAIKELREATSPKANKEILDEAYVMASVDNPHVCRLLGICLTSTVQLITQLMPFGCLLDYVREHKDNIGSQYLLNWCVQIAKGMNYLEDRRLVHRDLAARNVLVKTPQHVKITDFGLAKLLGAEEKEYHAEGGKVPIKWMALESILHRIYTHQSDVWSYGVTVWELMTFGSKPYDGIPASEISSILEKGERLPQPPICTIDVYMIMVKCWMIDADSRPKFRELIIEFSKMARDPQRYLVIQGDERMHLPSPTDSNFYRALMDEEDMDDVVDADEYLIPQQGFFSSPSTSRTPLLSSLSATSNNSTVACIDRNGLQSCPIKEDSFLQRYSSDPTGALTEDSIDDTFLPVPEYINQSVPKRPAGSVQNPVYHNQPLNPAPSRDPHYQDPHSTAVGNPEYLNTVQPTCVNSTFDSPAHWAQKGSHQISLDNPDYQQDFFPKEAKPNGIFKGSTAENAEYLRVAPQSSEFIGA

[2] = target: Serine/threonine-protein kinase 10 (Homo sapiens) (UniProt O94804); assay: Inhibition of LOK Lys2 labeling site harbouring DLKAGNVLMTLEGDIR in human Huh-7 cell lysate at 1 uM by KiNativ Profiling analysis relative to control; format: subcellular
[3] = target: Serine/threonine-protein kinase 38 (Homo sapiens) (UniProt Q15208); assay: Inhibition of NDR1 ACT labeling site in human Huh-7 cell lysate at 1 uM by KiNativ Profiling analysis relative to control; format: subcellular
Serine/threonine-protein kinase 38 (Homo sapiens), sequence (Q15208 2-465 limits assumed): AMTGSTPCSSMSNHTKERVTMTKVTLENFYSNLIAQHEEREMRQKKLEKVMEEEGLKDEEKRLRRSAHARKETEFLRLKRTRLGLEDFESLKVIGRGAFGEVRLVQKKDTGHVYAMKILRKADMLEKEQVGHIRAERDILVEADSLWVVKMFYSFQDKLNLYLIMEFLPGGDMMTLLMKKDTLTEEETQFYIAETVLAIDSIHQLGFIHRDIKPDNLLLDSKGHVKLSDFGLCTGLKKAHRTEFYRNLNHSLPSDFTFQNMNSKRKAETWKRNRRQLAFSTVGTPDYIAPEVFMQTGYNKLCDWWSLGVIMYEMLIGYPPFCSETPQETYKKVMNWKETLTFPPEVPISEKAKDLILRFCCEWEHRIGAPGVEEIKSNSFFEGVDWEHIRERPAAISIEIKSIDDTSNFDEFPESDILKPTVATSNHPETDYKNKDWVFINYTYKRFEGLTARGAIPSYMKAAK

[4] = target: T1, Serine/threonine-protein kinase TBK1 (Homo sapiens) (UniProt Q9UHD2); assay: Inhibition of TBK1 Lys1 labeling site in human Huh-7 cells at 1 uM by KiNativ Profiling analysis relative to control; format: cell-based
T1 sequence (whole entry): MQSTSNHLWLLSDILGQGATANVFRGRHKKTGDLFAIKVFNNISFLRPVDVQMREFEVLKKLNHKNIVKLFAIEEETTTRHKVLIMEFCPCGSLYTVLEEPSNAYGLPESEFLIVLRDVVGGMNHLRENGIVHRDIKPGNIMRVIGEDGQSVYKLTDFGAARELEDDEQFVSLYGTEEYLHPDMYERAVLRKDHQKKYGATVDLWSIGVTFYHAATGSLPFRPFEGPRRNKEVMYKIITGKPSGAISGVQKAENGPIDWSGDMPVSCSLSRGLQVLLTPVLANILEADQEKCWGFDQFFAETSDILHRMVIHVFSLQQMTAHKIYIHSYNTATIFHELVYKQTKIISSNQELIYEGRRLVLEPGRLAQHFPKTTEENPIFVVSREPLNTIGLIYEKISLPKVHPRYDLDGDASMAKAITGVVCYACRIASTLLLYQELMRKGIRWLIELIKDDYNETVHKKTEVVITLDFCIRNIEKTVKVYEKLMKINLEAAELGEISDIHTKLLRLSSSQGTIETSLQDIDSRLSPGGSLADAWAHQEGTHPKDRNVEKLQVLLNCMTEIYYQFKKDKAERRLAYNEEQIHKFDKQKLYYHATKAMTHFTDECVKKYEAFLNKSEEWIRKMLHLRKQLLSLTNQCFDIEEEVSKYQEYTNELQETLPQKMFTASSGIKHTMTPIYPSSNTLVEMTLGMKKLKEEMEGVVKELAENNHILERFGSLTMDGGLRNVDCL

[5] = target: Activated CDC42 kinase 1 (Homo sapiens) (UniProt Q07912); assay: Inhibition of TNK2 (unknown origin) at 10 uM by Ambit Kinomescan binding assay
Activated CDC42 kinase 1 (Homo sapiens), sequence (Q07912 whole entry, looked up): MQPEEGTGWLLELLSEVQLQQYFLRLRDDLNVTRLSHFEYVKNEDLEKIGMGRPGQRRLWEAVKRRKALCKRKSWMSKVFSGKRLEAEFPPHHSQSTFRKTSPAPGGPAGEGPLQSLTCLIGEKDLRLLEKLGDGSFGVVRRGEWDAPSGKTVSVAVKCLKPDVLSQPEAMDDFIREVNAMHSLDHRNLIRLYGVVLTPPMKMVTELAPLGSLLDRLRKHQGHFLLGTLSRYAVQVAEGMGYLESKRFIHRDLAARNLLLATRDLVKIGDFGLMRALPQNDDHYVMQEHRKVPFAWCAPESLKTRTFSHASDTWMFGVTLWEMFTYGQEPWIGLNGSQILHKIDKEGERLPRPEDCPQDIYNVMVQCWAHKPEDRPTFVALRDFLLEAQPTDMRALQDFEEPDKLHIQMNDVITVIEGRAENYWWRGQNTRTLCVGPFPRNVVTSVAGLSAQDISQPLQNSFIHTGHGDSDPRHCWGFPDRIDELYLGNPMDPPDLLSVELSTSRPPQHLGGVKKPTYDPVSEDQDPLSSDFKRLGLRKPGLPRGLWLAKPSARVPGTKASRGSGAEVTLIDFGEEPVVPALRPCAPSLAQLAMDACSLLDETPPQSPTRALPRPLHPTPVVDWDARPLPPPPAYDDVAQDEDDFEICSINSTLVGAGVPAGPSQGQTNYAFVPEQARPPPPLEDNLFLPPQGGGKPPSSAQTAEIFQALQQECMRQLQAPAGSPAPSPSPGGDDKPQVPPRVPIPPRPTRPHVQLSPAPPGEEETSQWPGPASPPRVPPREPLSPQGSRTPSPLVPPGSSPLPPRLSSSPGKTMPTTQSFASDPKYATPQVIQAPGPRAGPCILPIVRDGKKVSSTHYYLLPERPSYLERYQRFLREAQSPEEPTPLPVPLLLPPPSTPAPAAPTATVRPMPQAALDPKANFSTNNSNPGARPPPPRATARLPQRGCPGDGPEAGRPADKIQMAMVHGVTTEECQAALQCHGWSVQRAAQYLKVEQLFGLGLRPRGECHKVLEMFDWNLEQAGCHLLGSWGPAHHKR

[6] = target: T2, Serine/threonine-protein kinase ULK1 (Homo sapiens) (UniProt O75385); assay: Inhibition of ULK1 Lys2 labeling site in human A-375 cells at 0.05 uM by KiNativ Profiling analysis relative to control; format: cell-based
T2 sequence (whole entry): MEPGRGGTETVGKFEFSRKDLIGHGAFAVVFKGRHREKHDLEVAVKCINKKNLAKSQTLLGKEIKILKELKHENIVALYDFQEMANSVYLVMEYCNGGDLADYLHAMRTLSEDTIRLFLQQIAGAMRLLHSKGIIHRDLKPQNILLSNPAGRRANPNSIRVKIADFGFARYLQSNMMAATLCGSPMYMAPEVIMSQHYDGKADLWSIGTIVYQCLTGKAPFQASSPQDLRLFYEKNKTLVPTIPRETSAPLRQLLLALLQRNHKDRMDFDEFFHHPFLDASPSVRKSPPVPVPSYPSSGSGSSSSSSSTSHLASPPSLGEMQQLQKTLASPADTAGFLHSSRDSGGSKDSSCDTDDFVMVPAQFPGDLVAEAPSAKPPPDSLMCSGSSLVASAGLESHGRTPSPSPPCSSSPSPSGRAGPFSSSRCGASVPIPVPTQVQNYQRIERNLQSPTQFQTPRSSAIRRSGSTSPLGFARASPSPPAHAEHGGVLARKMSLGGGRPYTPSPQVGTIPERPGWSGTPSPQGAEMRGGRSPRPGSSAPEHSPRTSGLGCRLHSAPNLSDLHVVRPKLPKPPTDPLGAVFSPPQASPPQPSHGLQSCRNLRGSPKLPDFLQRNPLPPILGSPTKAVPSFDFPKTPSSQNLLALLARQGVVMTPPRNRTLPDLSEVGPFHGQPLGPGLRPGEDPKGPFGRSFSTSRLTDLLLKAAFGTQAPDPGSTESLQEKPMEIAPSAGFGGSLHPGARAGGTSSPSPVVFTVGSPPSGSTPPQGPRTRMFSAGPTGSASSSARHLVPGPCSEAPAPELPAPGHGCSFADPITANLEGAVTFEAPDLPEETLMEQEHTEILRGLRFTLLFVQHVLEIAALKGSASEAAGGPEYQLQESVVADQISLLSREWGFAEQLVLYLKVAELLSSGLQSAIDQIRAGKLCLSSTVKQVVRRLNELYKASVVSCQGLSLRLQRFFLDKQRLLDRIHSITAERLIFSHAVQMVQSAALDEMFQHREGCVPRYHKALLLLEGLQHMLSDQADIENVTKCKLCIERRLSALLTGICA

[7] = Inhibition of MARK2/3 K2 labeling site in human Huh-7 cells at 10 uM by KiNativ Profiling analysis relative to control; settings: condition cancer
[8] = test system: eIF-2-alpha kinase GCN2 (Homo sapiens), Q9P2K8 [S808G]; assay: Inhibition of GCN2 kinase domain 2 S808G mutant (unknown origin) at 1 uM by Ambit Kinomescan binding assay relative to control
eIF-2-alpha kinase GCN2 (Homo sapiens), Q9P2K8 [S808G], sequence (Q9P2K8 whole entry S808G, the tested form may be a part): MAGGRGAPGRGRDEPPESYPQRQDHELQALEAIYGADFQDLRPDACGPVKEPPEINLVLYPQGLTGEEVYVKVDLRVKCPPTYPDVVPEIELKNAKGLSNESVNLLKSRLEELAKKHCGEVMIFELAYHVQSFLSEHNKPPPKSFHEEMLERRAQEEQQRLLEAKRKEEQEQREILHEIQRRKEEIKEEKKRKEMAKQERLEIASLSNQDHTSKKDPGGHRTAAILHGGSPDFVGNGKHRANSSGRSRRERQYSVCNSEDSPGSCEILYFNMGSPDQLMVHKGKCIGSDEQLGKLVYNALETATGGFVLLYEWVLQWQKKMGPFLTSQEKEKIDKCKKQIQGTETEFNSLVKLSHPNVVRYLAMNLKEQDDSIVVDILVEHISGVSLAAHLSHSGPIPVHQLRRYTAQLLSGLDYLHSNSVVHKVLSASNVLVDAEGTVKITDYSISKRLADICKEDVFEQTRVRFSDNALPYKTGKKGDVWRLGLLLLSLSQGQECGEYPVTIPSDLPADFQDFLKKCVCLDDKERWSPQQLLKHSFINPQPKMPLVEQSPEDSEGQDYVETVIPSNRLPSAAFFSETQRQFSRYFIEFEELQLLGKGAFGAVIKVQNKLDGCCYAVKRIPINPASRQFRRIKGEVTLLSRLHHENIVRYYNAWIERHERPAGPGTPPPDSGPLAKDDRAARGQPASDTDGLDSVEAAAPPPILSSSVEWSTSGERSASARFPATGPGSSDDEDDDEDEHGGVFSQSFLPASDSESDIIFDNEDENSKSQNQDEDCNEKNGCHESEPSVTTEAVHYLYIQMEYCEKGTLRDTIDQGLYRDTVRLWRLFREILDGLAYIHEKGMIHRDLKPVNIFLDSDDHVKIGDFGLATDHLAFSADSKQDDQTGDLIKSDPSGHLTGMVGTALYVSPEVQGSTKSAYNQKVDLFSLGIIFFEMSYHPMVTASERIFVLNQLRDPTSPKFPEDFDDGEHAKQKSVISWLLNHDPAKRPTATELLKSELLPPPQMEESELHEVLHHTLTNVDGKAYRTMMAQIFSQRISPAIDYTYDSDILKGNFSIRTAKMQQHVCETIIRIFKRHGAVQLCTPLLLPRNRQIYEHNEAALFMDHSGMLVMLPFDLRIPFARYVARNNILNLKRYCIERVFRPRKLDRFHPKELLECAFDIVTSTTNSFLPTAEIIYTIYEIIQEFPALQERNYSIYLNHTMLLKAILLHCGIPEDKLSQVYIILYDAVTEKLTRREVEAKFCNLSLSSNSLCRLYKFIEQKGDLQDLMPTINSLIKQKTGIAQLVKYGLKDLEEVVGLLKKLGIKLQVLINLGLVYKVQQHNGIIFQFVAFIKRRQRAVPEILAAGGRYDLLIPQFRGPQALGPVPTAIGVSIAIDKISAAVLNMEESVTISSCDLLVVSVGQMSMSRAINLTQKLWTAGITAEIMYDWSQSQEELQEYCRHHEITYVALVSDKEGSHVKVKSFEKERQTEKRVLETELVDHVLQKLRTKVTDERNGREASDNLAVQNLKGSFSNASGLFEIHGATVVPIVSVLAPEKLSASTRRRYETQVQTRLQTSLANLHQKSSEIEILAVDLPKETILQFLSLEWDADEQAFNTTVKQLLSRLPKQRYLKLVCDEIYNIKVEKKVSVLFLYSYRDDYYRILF

[9] = target: Ribosomal protein S6 kinase alpha-3 (Homo sapiens) (UniProt P51812); assay: Inhibition of RSK2 domain1 ACT labeling site in human A-375 cells at 5 uM by KiNativ Profiling analysis relative to control; format: cell-based
Ribosomal protein S6 kinase alpha-3 (Homo sapiens), sequence (P51812 whole entry, the tested form may be a part): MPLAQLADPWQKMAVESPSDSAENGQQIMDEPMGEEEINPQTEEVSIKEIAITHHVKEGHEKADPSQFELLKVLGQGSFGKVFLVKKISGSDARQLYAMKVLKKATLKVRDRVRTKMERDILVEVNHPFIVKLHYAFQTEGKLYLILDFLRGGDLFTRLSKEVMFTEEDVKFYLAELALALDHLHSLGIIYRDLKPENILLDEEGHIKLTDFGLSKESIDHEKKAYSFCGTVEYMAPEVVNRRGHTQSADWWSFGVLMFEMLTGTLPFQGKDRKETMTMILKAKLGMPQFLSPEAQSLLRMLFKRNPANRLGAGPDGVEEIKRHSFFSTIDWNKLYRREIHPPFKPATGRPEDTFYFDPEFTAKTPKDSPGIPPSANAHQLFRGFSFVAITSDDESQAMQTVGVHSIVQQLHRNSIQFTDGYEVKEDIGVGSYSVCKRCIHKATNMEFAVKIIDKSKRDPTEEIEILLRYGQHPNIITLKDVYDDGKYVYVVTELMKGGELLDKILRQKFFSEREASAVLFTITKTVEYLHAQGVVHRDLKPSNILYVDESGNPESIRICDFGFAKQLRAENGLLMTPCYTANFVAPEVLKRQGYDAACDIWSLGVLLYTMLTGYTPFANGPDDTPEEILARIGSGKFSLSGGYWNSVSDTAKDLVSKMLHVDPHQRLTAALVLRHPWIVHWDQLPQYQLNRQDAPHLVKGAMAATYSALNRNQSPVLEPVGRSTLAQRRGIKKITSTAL
How it was run: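 Live A375 melanoma cells treated with compound at 5 or 0.5 μM, then lysed. Lysate kinases were labeled with a lysine-reactive ATP or ADP-biotin probe. Inhibition was read as protection of labeling sites from the probe.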

[10] = target: Activated CDC42 kinase 1 (Homo sapiens) (UniProt Q07912); assay: Inhibition of ACK Lys1 labeling site in human A-375 cells at 0.5 uM by KiNativ Profiling analysis relative to control; format: cell-based

In the case of `CNc1cc(Oc2cc(C(=O)Nc3cc(N4CCN(C)CC4)cc(C(F)(F)F)c3)ccc2C)ncn1`, the inhibition [1] was -3.2%, the inhibition [2] was -8.9% and the inhibition [3] was 4.2%. For the same compound, the inhibition [4] was 30.9%.
With `CCN1CCN(Cc2ccc(NC(=O)c3ccc(C)c(Oc4ccnc5[nH]ccc45)c3)cc2C(F)(F)F)CC1` the inhibition [5] was “inactive”, the inhibition [6] was 4.8% and the inhibition at 10 µM [7] was 11.8%.
For `CCN1CCN(Cc2ccc(NC(=O)c3ccc(C)c(/C=C/c4cnc5[nH]ccc5c4OC)c3)cc2C(F)(F)F)CC1`, the inhibition [8] was 11%, the inhibition [9] was 17.8% and the inhibition [10] was 35.2%.
